Test results as given in ChEMBL document CHEMBL1125740, “Heterocyclic quinones. 17. A new in vivo active antineoplastic drug: 6,7-bis(1-aziridinyl)-4-[[3-(N,N-dimethylamino)propyl]amino]-5,8- quinazolinedione” (J Med Chem, 1991).
Values joined by “and” are separate entries in the source; they are usually repeats but may differ in a detail not shown here. Equal entries are not always repeated.

Columns and labels:
P388 [1] = assay: Compound was evaluated in vivo for antitumor activity after intraperitoneal administration against P388/L-PAM(14) for mortality range at an optimal dose of 0.25 mg/kg/injection at 1,4,7,11 day schedule.; assay type: functional, Mus musculus
P388 [2] = assay: Compound was evaluated in vivo for antitumor activity after intraperitoneal administration against P388 (1313) for tumor free survivors at an optimal dose of 0.4 mg/kg/injection; assay type: functional, Mus musculus
L1210 [3] = assay: Compound was evaluated in vivo for antitumor activity after intraperitoneal administration against L1210(935) for mortality range at an optimal dose of 0.2 mg/kg/injection at 1-4 day schedule.; assay type: functional, Mus musculus
Summary of the method: (§1)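 L1210 leukemia, maintained in DBA/2 mice, was given ip as 10⁵ cells on day 0 to F1 hybrid or strain-of-origin mice over 18 g, in groups of 8. Dosing was ip from day 1, and mortality was checked daily. Median day of death counts dying mice only. %ILS = 100×(treated − control median day of death)/control median. Tumor-free survivors were counted on day 60. Weight change is g/mouse at nadir.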

[4] = Compound was evaluated in vivo for antitumor activity against Glasgow osteogenic sarcoma after injecting the compound intravenously for median tumor burden; assay type: functional, Mus musculus
Summary of the method: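 Glasgow osteogenic sarcoma in C57Bl/6-derived hosts: 30-60 mg fragments implanted sc by trocar on day 0. Drug given iv on days 3, 6 and 9, 7 mice per group. Tumors measured by caliper. Median tumor burden recorded on day 10. Body weight change per mouse recorded at nadir. Toxicity-related deaths counted.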

P388 [5] = assay: Compound was evaluated in vivo for antitumor activity after intraperitoneal administration against P388/L-PAM(14) for total dose at an optimal dose of 0.25 mg/kg/injection at 1,4,7,11 day schedule.; assay type: functional, Mus musculus
P388 [6] = assay: Compound was evaluated in vivo for antitumor activity after intraperitoneal administration against P388/L-PAM(14) for total dose at an optimal dose of 0.4 mg/kg/injection at 1,2,3,4 day schedule.; assay type: functional, Mus musculus
L1210 [7] = assay: Compound was evaluated in vivo for antitumor activity after intraperitoneal administration against L1210(935) for total dose at an optimal dose of 0.2 mg/kg/injection at 1-4 day schedule.; assay type: functional, Mus musculus; summary of the method: as §1
P388 [8] = assay: Compound was evaluated in vivo for antitumor activity after intraperitoneal administration against P388 (1313) for % increase in life span at an optimal dose of 0.2 mg/kg/injection; assay type: functional; settings: Mus musculus, P388, ip
[9] = Compound was evaluated in vivo for antitumor activity against mammary adenocarcinoma 16/C after injecting the compound intravenously for total dose.; assay type: functional, Mus musculus
Summary of the method: (§2)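 30-60 mg tumor fragments implanted sc by trocar on day 0 into C57Bl/6-derived hosts (B16) or C3H/He-derived hosts (16/C). Drug given iv on days 6, 9 and 13 (B16) or 6, 9 and 12 (16/C), 10 mice per group. Tumors measured by caliper. T/C % taken from median tumor burden of treated vs control groups on day 15 (B16) or day 14 (16/C). Body weight change per mouse recorded at nadir.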

[10] = Compound was evaluated in vivo for antitumor activity against Lewis Lung cercinoma after injecting the compound intravenously for total dose.; assay type: functional, Mus musculus
Summary of the method: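 Lewis lung carcinoma: 10^6 cells implanted im into C57Bl/6-derived hosts. Drug given iv on days 5, 9 and 13, 10 mice per group. Median tumor burden and weight nadir recorded. Survivors were killed on day 19, and their lungs were fixed in Fekete solution so that macroscopic metastases could be counted.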

B16 [11] = assay: Compound was evaluated in vivo for antitumor activity against B16 melanoma 1 after injecting the compound intravenously for percent T/C (value in parentheses indicates the day of evaluation); assay type: functional, Mus musculus
P388 [12] = assay: Compound was evaluated in vivo for antitumor activity after intraperitoneal administration against P388 (1313) for mortality range at an optimal dose of 1 mg/kg/injection; assay type: functional, Mus musculus
P388 [13] = assay: Compound was evaluated in vivo for antitumor activity after intraperitoneal administration against P388/L-PAM(14) for change in body weight at an optimal dose of 0.1 mg/kg/injection at 1,2,3,4 day schedule.; assay type: functional, Mus musculus
P388 [14] = assay: Compound was evaluated in vivo for antitumor activity after intraperitoneal administration against P388/L-PAM(12) for mortality range at an optimal dose of 0.75 mg/kg/injection; assay type: functional, Mus musculus
P388 [15] = assay: Compound was evaluated in vivo for antitumor activity after intraperitoneal administration against P388 (1313) for total dose at an optimal dose of 0.25 mg/kg/injection; assay type: functional, Mus musculus
P388 [16] = assay: Compound was evaluated in vivo for antitumor activity after intraperitoneal administration against P388/L-PAM(12) for total dose at an optimal dose of 0.75 mg/kg/injection; assay type: functional, Mus musculus
P388 [17] = assay: Compound was evaluated in vivo for antitumor activity after intraperitoneal administration against P388/L-PAM(14) for tumor free survivors at an optimal dose of 0.125 mg/kg/injection at 1,4,7,11 day schedule.; assay type: functional, Mus musculus
P388 [18] = assay: Compound was evaluated in vivo for antitumor activity after intraperitoneal administration against P388/L-PAM(12) for tumor free survivors at an optimal dose of 0.75 mg/kg/injection; assay type: functional, Mus musculus
P388 [19] = assay: Compound was evaluated in vivo for antitumor activity after intraperitoneal administration against P388 (1313) for total dose at an optimal dose of 1 mg/kg/injection; assay type: functional, Mus musculus
P388 [20] = assay: Compound was evaluated in vivo for antitumor activity after intraperitoneal administration against P388 (1313) for median day of death at an optimal dose of 0.25 mg/kg/injection; assay type: functional, Mus musculus
P388 [21] = assay: Compound was evaluated in vivo for antitumor activity after intraperitoneal administration against P388/L-PAM(14) for % increase in life span at an optimal dose of 0.2 mg/kg/injection at 1,2,3,4 day schedule.; assay type: functional; settings: Mus musculus, P388, ip
P388 [22] = assay: Compound was evaluated in vivo for antitumor activity after intraperitoneal administration against P388/L-PAM(12) for % increase in life span at an optimal dose of 0.75 mg/kg/injection; assay type: functional; settings: Mus musculus, P388, ip
P388 [23] = assay: Compound was evaluated in vivo for antitumor activity after intraperitoneal administration against P388 (1313) for tumor free survivors at an optimal dose of 1 mg/kg/injection on day 60; assay type: functional, Mus musculus
P388 [24] = assay: Compound was evaluated in vivo for antitumor activity after intraperitoneal administration against P388/L-PAM(14) for % increase in life span at an optimal dose of 1 mg/kg/injection; assay type: functional; settings: Mus musculus, P388, ip
L1210 [25] = assay: Compound was evaluated in vivo for antitumor activity after intraperitoneal administration against L1210(935) for total dose at an optimal dose of 0.1 mg/kg/injection at 1-4 day schedule.; assay type: functional, Mus musculus; summary of the method: as §1
B16 [26] = assay: Compound was evaluated in vivo for antitumor activity against […] B16 melanoma 2 after injecting the compound intravenously for optimal dose; assay type: functional, Mus musculus
L1210 [27] = assay: Compound was evaluated in vivo for antitumor activity after intraperitoneal administration against L1210(935) for tumor free survivors at an optimal dose of 0.5 mg/kg/injection at 1,4,7,11 day schedule.; assay type: functional, Mus musculus; summary of the method: as §1
P388 [28] = assay: Compound was evaluated in vivo for antitumor activity after intraperitoneal administration against P388 (1313) for mortality range at an optimal dose of 0.5 mg/kg/injection; assay type: functional, Mus musculus
L1210 [29] = assay: Compound was evaluated in vivo for antitumor activity after intraperitoneal administration against L1210(935) for total dose at an optimal dose of 0.5 mg/kg/injection at 1,4,7,11day schedule.; assay type: functional, Mus musculus; summary of the method: as §1
B16 [30] = assay: Compound was evaluated in vivo for antitumor activity against B16 melanoma after injecting the compound intravenously for optimal dose; assay type: functional, Mus musculus; summary of the method: as §2

CN(C)CCCNc1ncnc2c1C(=O)C(N1CC1)=C(N1CC1)C2=O
Mortality (P388 [1]): 20 days
Survivors (P388 [2]): 1
Mortality (L1210 [3]): 14 days
Tumor burden [4]: 40 mg
Total dose (P388 [5]): 1 mg/kg
Total dose (P388 [6]): 1.6 mg/kg
Total dose (L1210 [7]): 0.8 mg/kg
ILS at 0.2 mg/kg (P388 [8]): 62%
Total dose [9]: 1.2 mg/kg and 0.6 mg/kg
Total dose [10]: 1.2 mg/kg and 0.6 mg/kg
T/C (B16 [11]): 76%
Mortality (P388 [12]): 24 days
Change in body weight (P388 [13]): 0.5 g mouse-1
Mortality (P388 [14]): 19
Optimal dose (P388 [15]): 1 mg/kg
Optimal dose (P388 [16]): 0.75 mg/kg
Survivors (P388 [17]): 0
Survivors (P388 [18]): 0
Optimal dose (P388 [19]): 1 mg/kg
Median day of death (P388 [20]): 19
ILS at 0.2 mg/kg (P388 [21]): 36%
ILS at 0.75 mg/kg (P388 [22]): 19%
Survivors (P388 [23]): 0
ILS at 1 mg/kg (P388 [24]): 36%
Total dose (L1210 [25]): 0.4 mg/kg
Optimal dose (B16 [26]): 0.2 mg/kg
Survivors (L1210 [27]): 1
Mortality (P388 [28]): 30 days
Total dose (L1210 [29]): 2 mg/kg
Optimal dose (B16 [30]): 0.4 mg/kg and 0.2 mg/kg
